According to PMC10598825 (JACS Au, 2023):
Residue numbers refer to the chain shown, from its start.

Experiments:
WT BcTSPO = target: T1, WT BcTSPO (Bacillus cereus, UniProt Q81BL7); assay: PpIX degradation activity assay; assay type: biochemical; conditions: WT TSPO in nanodiscs, PpIX:TSPO 1:1, light exposure
T1 sequence (Q81BL7 1-153): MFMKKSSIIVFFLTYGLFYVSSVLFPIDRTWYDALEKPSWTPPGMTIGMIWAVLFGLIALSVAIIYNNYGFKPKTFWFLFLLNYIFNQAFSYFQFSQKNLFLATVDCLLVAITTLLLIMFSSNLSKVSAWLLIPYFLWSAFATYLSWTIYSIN
Procedure, shortened: (§1)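 His10-tagged Bacillus cereus TSPO (C107S cysteine-free background) was expressed in E. coli BL21(DE3) pLysS, Ni-purified in β-DDM, then reconstituted into MSP1D1 nanodiscs with POPC:POPE 60:40 (TSPO/MSP/lipid/cholate 1/4/270/540). PpIX and loaded nanodiscs were mixed 1:1 molar in a 1 mm quartz cuvette. Emission at 633 nm was recorded in pulses of 60 s continuous illumination. V0 was taken as the absolute slope of a linear fit to the first three points (~120 s). Triplicate, mean ± SE.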

BcTSPO 34/102-D33P [1] = target: T2, BcTSPO 34/102-D33P (Bacillus cereus, UniProt Q81BL7, A34C/C107S/D33P/L102C); assay: Tryptophan fluorescence quenching binding assay; conditions: detergent-solubilized TSPO 34/102-D33P; in words
T2 sequence (Q81BL7 1-153 D33P/A34C/L102C/C107S): T1 sequence (Q81BL7 1-153) with D33P, A34C, L102C, C107S

BcTSPO 34/151-K98E [2] = target: T3, BcTSPO 34/151-K98E (Bacillus cereus, UniProt Q81BL7, A34C/C107S/K98E/S151C); assay: Tryptophan fluorescence quenching binding assay; conditions: detergent-solubilized TSPO 34/151-K98E; in words
T3 sequence (Q81BL7 1-153 A34C/K98E/C107S/S151C): T1 sequence (Q81BL7 1-153) with A34C, K98E, C107S, S151C

BcTSPO 34/151-D33P [3] = target: T4, BcTSPO 34/151-D33P (Bacillus cereus, UniProt Q81BL7, A34C/C107S/D33P/S151C); assay: PpIX degradation activity assay; assay type: biochemical; conditions: TSPO 34/151-D33P in nanodiscs, PpIX:TSPO 1:1
T4 sequence (Q81BL7 1-153 D33P/A34C/C107S/S151C): T1 sequence (Q81BL7 1-153) with D33P, A34C, C107S, S151C
Procedure, shortened: as §1

[4] = target: T5, BcTSPO 23/35 double-cysteine variant (Bacillus cereus, UniProt Q81BL7, C107S/L35C/V23C); assay: Tryptophan fluorescence quenching binding assay; conditions: detergent-solubilized TSPO 23/35; in words
T5 sequence (Q81BL7 1-153 V23C/L35C/C107S): T1 sequence (Q81BL7 1-153) with V23C, L35C, C107S

BcTSPO 34/102-D33P [5] = target: T2, BcTSPO 34/102-D33P; assay: PpIX degradation activity assay; assay type: biochemical; conditions: TSPO 34/102-D33P in nanodiscs, PpIX:TSPO 1:1
Procedure, shortened: as §1

[6] = target: T6, BcTSPO 23/151 double-cysteine variant (Bacillus cereus, UniProt Q81BL7, C107S/S151C/V23C); assay: PpIX degradation activity assay; assay type: biochemical; conditions: TSPO 23/151 in nanodiscs, PpIX:TSPO 1:1
T6 sequence (Q81BL7 1-153 V23C/C107S/S151C): T1 sequence (Q81BL7 1-153) with V23C, C107S, S151C
Procedure, shortened: as §1

BcTSPO 34/151-K98E [7] = target: T3, BcTSPO 34/151-K98E; assay: PpIX degradation activity assay; assay type: biochemical; conditions: TSPO 34/151-K98E in nanodiscs, PpIX:TSPO 1:1
Procedure, shortened: as §1

BcTSPO W138F [8] = target: T7, BcTSPO W138F (Bacillus cereus, UniProt Q81BL7, C107S/W138F); assay: PpIX degradation activity assay; assay type: biochemical; conditions: TSPO W138F in nanodiscs, PpIX:TSPO 1:1
T7 sequence (Q81BL7 1-153 C107S/W138F): T1 sequence (Q81BL7 1-153) with C107S, W138F
Procedure, shortened: as §1

BcTSPO 34/151-D33P [9] = target: T4, BcTSPO 34/151-D33P; assay: Tryptophan fluorescence quenching binding assay; conditions: detergent-solubilized TSPO 34/151-D33P; in words
BcTSPO S22C-PEG = assay: Tryptophan fluorescence quenching binding assay; design: species or system Bacillus cereus; conditions: DDM-solubilized TSPO S22C conjugated with 5 kDa PEG; higher than WT
BcTSPO W51F [10] = target: T8, BcTSPO W51F (Bacillus cereus, UniProt Q81BL7, C107S/W51F); assay: Tryptophan fluorescence quenching binding assay; conditions: detergent-solubilized TSPO W51F; in words
T8 sequence (Q81BL7 1-153 W51F/C107S): T1 sequence (Q81BL7 1-153) with W51F, C107S

[11] = target: T9, BcTSPO 34/151 double-cysteine variant (Bacillus cereus, UniProt Q81BL7, A34C/C107S/S151C); assay: PpIX degradation activity assay; assay type: biochemical; conditions: TSPO 34/151 in nanodiscs, PpIX:TSPO 1:1
T9 sequence (Q81BL7 1-153 A34C/C107S/S151C): T1 sequence (Q81BL7 1-153) with A34C, C107S, S151C
Procedure, shortened: as §1

BcTSPO 34/151-W138F [12] = target: T10, BcTSPO 34/151-W138F (Bacillus cereus, UniProt Q81BL7, A34C/C107S/S151C/W138F); assay: PpIX degradation activity assay; assay type: biochemical; conditions: TSPO 34/151-W138F in nanodiscs, PpIX:TSPO 1:1
T10 sequence (Q81BL7 1-153 A34C/C107S/W138F/S151C): T1 sequence (Q81BL7 1-153) with A34C, C107S, W138F, S151C
Procedure, shortened: as §1

BcTSPO 34/151-W138F [13] = target: T10, BcTSPO 34/151-W138F; assay: Tryptophan fluorescence quenching binding assay; conditions: detergent-solubilized TSPO 34/151-W138F; in words
BcTSPO 34/102-K98E [14] = target: T11, BcTSPO 34/102-K98E (Bacillus cereus, UniProt Q81BL7, A34C/C107S/K98E/L102C); assay: PpIX degradation activity assay; assay type: biochemical; conditions: TSPO 34/102-K98E in nanodiscs, PpIX:TSPO 1:1
T11 sequence (Q81BL7 1-153 A34C/K98E/L102C/C107S): T1 sequence (Q81BL7 1-153) with A34C, K98E, L102C, C107S
Procedure, shortened: as §1

BcTSPO W51F [15] = target: T8, BcTSPO W51F; assay: PpIX degradation activity assay; assay type: biochemical; conditions: TSPO W51F in nanodiscs, PpIX:TSPO 1:1
Procedure, shortened: as §1

[16] = target: T5, BcTSPO 23/35 double-cysteine variant; assay: PpIX degradation activity assay; assay type: biochemical; conditions: TSPO 23/35 in nanodiscs, PpIX:TSPO 1:1
Procedure, shortened: as §1

[17] = target: T12, BcTSPO 34/102 double-cysteine variant (Bacillus cereus, UniProt Q81BL7, A34C/C107S/L102C); assay: PpIX degradation activity assay; assay type: biochemical; conditions: TSPO 34/102 in nanodiscs, PpIX:TSPO 1:1
T12 sequence (Q81BL7 1-153 A34C/L102C/C107S): T1 sequence (Q81BL7 1-153) with A34C, L102C, C107S
Procedure, shortened: as §1

BcTSPO W138F [18] = target: T7, BcTSPO W138F; assay: Tryptophan fluorescence quenching binding assay; conditions: detergent-solubilized TSPO W138F; in words
BcTSPO 34/102-K98E [19] = target: T11, BcTSPO 34/102-K98E; assay: Tryptophan fluorescence quenching binding assay; conditions: detergent-solubilized TSPO 34/102-K98E; in words

C=CC1=C(C)c2cc3[nH]c(cc4nc(cc5[nH]c(cc1n2)c(C)c5CCC(=O)O)C(CCC(=O)O)=C4C)c(C)c3C=C [PpIX, protoporphyrin IX]
approximately 5 nM/s: reaction velocity V0 of PpIX degradation (BcTSPO 34/151-D33P [3]) | reaction velocity V0 of PpIX degradation (BcTSPO 34/102-D33P [5]) | reaction velocity V0 of PpIX degradation (BcTSPO 34/151-K98E [7]) | reaction velocity V0 of PpIX degradation (BcTSPO 34/102-K98E [14]) | reaction velocity V0 of PpIX degradation (BcTSPO W51F [15]) | reaction velocity V0 of PpIX degradation [16]
below 2 nM/s: reaction velocity V0 of PpIX degradation (BcTSPO W138F [8]) | reaction velocity V0 of PpIX degradation (BcTSPO 34/151-W138F [12])
approximately 17 nM/s: reaction velocity V0 of PpIX degradation (WT BcTSPO) | reaction velocity V0 of PpIX degradation [6] | reaction velocity V0 of PpIX degradation [11] | reaction velocity V0 of PpIX degradation [17]
much higher: dissociation constant Kd of PpIX compared with WT (BcTSPO 34/102-D33P [1]) | dissociation constant Kd of PpIX compared with WT (BcTSPO 34/151-K98E [2]) | dissociation constant Kd of PpIX compared with WT [4] | dissociation constant Kd of PpIX compared with WT (BcTSPO 34/151-D33P [9]) | dissociation constant Kd of PpIX compared with WT (BcTSPO W51F [10]) | dissociation constant Kd of PpIX compared with WT (BcTSPO 34/102-K98E [19])
as strongly as WT: binding of PpIX compared with WT (BcTSPO 34/151-W138F [13]) | binding of PpIX compared with WT (BcTSPO W138F [18])
approximately 10 fold: Kd value of S22C-PEG relative to that of WT (BcTSPO S22C-PEG)
